# Bioassay records: PubChem BioAssay, Sanford-Burnham Center for Chemical Genomics
# tim10-1 inh: growth inhibitors of tim10-1 mutant yeast | S. cerevisiae tim10-1 ts strain growth, BacTiter-Glo, 24 h | inhibition, % at 20 µM | AID 463190 | 330,000 tested, 2.2% active;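 active = inhibition of at least 40%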;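 also: mutant grown at 25 °C; 0% = DMSO wells with yeast and 100% = wells holding no yeast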
# XBP1 UPR activ: adaptive UPR (XBP1) activation; activation, % at 20 µM; CHO-XBP1 luciferase reporter, IRE1-XBP1 UPR activation, luminescence; percent of tunicamycin response, DMSO as zero; 330,000 tested, 0.33% active; AID 463104;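 active = versus positive control, 20 µM dose yields 30% or more activation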;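 also: 100% = tunicamycin at 10 µg/mL and 0% = DMSO only wells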
#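 Material: CHO cell line with stable XBP1 luciferase reporter; schedule: 16-18 h cell attachment at 37 °C, then 6 h compound exposure; signal: glow luminescence from Steady-Glo reagent; medium: serum-containing F12 medium, 10% FBS; benchmarks: tunicamycin 10 µg/mL and vehicle-only wells; read-out: percent activation relative to tunicamycin reference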
# CHOP UPR activ: apoptotic UPR (CHOP) activation | CHO-CHOP luciferase reporter, luminescence; percent of tunicamycin response over DMSO baseline | activation, % at 10 µM | 330,000 tested, 0.34% active;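 active = at 10 µM dose, activation of 40% or more, normalized to positive control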;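 also: 100% = tunicamycin at 10 µg/mL and 0% = DMSO alone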
#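 Dosing – one dose, 10 µM in 0.5% DMSO · System – CHO-CHOP cells, stable luciferase reporter of PERK-eIF2a-CHOP signalling · Input – 500 cells/well · Control set – tunicamycin 10 µg/mL final as positive, DMSO-only wells as negative · Timing – 6 h compound treatment, 37 °C · Measure – % activation vs tunicamycin · Technique – luminescence read with Steady-Glo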
# TIM10 inh: growth inhibitors of TIM10 yeast strain. S. cerevisiae TIM10 strain growth, BacTiter-Glo luminescence, 24 h. AID 463195. inhibition, % at 10 µM. 330,000 tested, 1.4% active;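 active = inhibition of 40% or more at the single tested concentration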;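 also: wild-type TIM10 isogenic control strain grown at permissive 25 °C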
# tim23-1 inh: inhibits growth of tim23-1 mutant yeast | 330,000 tested, 1.3% active | S. cerevisiae tim23-1 growth, BacTiter-Glo luminescence, 24 h | inhibition, % at 20 µM | AID 463212;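 active = growth inhibition of the mutant yeast at or above 50%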;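 also: temperature-sensitive mutant grown at 25 °C; plate controls were DMSO-treated mutant yeast for no effect and medium wells lacking yeast for full effect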
# TIM10 conf: confirmation of TIM10 yeast growth inhibitors; AID 463215; inhibition, % at 10 µM; 4,600 tested, 63% active; shares compounds with TIM10 inh; S. cerevisiae tim10 strain growth, BacTiter-Glo luminescence, 24 h;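 active = inhibition of yeast growth at or above a set limit in either of two replicates at 10 µM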;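 also: this counterscreen used the strain with wild-type TIM10; 0% = yeast with DMSO and 100% = medium wells lacking yeast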
# Active calls of the source: *; / = no result shown. Rows were chosen to be rich in hits. Some 3.9% of all compounds tested hit in one or more screens of this group.
SMILES,tim10-1 inh,XBP1 UPR activ,CHOP UPR activ,TIM10 inh,tim23-1 inh,TIM10 conf
O=S(=O)(c1cccc(NC(=S)N2CCN(c3ccccc3F)CC2)c1)C(F)F,28,-3,1,47*,3,36*
CC(C)(Oc1ccc(F)cc1)C(=O)OCC(=O)c1ccc(S(C)(=O)=O)cc1,11,-1,-1,4,15,/
CCOC(=O)c1cnc2c(OC)cccc2c1N1CCN(c2ccccc2OC)CC1,37,0,3,42*,34,-23
N#C/C(=C\c1ccc(C(=O)O)cc1)S(=O)(=O)c1cc(Br)ccc1Br,32,-5,-2,42*,45,18
Cc1cc(C(=O)N/N=C/c2ccc([N+](=O)[O-])o2)c(C)o1,24,-2,2,41*,24,25
COc1cccc(/C=N/NC(=O)CSc2ccccc2C)c1O,8,-1,0,43*,39,53*
O=c1[nH]c(N/N=C/c2cc3c(cc2[N+](=O)[O-])OCO3)nc2ccccc12,6,4,6,-4,-2,/
CC(C)[C@H](NC(=O)N1c2ccccc2NC(=O)[C@@H]1C(C)C)C(=O)N1CCC(C(=O)O)CC1,-7,-3,2,-2,-6,/
COc1ccccc1NC(=O)Nc1cc(F)ccc1F,29,1,3,46*,40,9
Oc1ccc(Nc2ncnc3scc(-c4ccccc4)c23)cc1,17,5,0,0,9,/
COc1ccc(C(=O)NCCS(=O)(=O)NC2CCCC2)cc1,-2,-4,2,41*,6,3
COC(=O)c1ccc(CNC(=O)c2ccc(NS(=O)(=O)c3ccc4[nH]c(=O)[nH]c4c3)cc2)cc1,-1,-2,-2,3,6,/
COc1cc(C(=O)NNC(=O)CN2C(=O)NC(C)(c3ccc(C)cc3)C2=O)cc(OC)c1OC (centres undefined),-4,0,0,5,4,/
Cc1cccnc1NC(=O)C(c1ccccc1)c1ccccc1,-10,-4,-1,14,5,/
O=C(COC(=O)c1ccc([N+](=O)[O-])o1)Nc1ccc(Br)cc1F,-32,3,-1,47*,19,50*
O=C(Nc1ccccc1)Nc1cccc(Cl)c1Cl,20,1,4,45*,40,18
Cc1[nH]n(-c2ccccc2)c(=O)c1C(c1ccc(O)c([N+](=O)[O-])c1)c1c(C)[nH]n(-c2ccccc2)c1=O,32,-3,-3,17,32,/
O=[N+]([O-])c1ccc2c(OCc3nnc(-c4ccccc4Br)o3)ncnc2c1,-21,0,0,45*,32,31*
N/C(=N\OC(=O)c1ccc2ccccc2c1)c1ccccn1,36,-6,-8,45*,13,51*
COc1ccc(C(=O)N2CCCC(c3ccccc3)=N2)cc1,40,1,0,45*,39,22
COc1ccccc1CNC(=S)NCCc1ccccc1,36,-3,0,41*,18,17
CN(Cc1ccccc1Br)C(=O)CSc1nnnn1C1CC1,10,-1,-1,17,11,/
Clc1cccc(Nc2nc(-c3cccnc3)cs2)c1,-5,2,5,29,38,/
N#Cc1cnn2c(-c3cccc([N+](=O)[O-])c3)ccnc12,16,2,1,9,27,/
O=C(/C=C/c1ccc2c(c1)OCO2)NCCSCc1ccc(Cl)cc1Cl,37,-1,7,41*,13,3
SMILES,tim10-1 inh,XBP1 UPR activ,CHOP UPR activ,TIM10 inh,tim23-1 inh,TIM10 conf
O=C(C1Cc2ccccc2CN1S(=O)(=O)c1cccs1)N1CCCCCC1 (centres undefined),33,-3,0,44*,31,33*
CC12CCC(C(=O)N(CSC(=S)N/N=C\c3ccccc3)C1=O)C2(C)C (centres undefined),36,-2,-3,58*,5,50*
Cn1c(=O)[nH]c(=O)c2c1nc(N1CCCC1)n2CCCSc1nnnn1-c1ccccc1,14,-2,-1,-2,18,/
Oc1[nH]c2ccc(Br)cc2c1N=Nc1ccc(C(F)(F)F)cn1,35,2,3,31,-6,/
CC(C)NC(=S)N/N=C/c1cccs1,15,2,5,28,40,/
CCOc1ccc(NC(=O)COC(=O)CCN2C(=O)C3CC=CCC3C2=O)cc1OCC (centres undefined),3,-1,0,-3,-4,/
O=C(c1ccccc1O)N1N=C(c2ccccc2)CC1(O)C(F)(F)F (centres undefined),29,4,1,46*,34,4
CS(=O)(=O)c1cccc(C(=O)OCC(=O)NCc2cccs2)c1,5,-1,1,72*,3,-8
Cc1csc(Nc2nc(N)c(C(=O)Nc3ccccc3)o2)n1,-17,1,6,43*,47,30
Cc1cc(-c2ccc(N3CCOCC3)cc2)nc2ccccc12,28,1,8,58*,48,64*
Cc1ccc(Cl)cc1NC(=S)N1CCC(c2ccccc2)C1 (centres undefined),37,-4,1,52*,14,37*
CN(C)c1cccc(C(=O)NNC(=O)C23CC4CC(CC(C4)C2)C3)c1,11,6,5,3,15,/
Cc1nc(SCC(=O)Nc2nnc(C(C)C)s2)n[nH]1,2,0,1,2,-10,/
CC(c1ccco1)N(C(=O)c1ccccc1NS(=O)(=O)c1ccc(Cl)cc1)c1ccccn1 (centres undefined),36,1,3,45*,43,41*
COc1cc2[nH]c(=O)c(C(=O)NCCCN3CCOCC3)c(O)c2cc1OC,-23,-1,0,5,-19,/
O=C(/C=C/c1ccco1)NC(=S)Nc1cc(C(F)(F)F)ccc1N1CCOCC1,39,-2,1,32,22,/
O=C1c2ccccc2NC(c2ccco2)N1O (centres undefined),0,-3,1,10,2,/
O=C(Oc1coc(CSc2ncccn2)cc1=O)c1ccc(Br)o1,37,3,3,44*,25,18
Cc1c(NC(=O)c2ncn[nH]2)cccc1-c1nc2ccccc2s1,-4,-1,2,2,4,/
COc1ccc(CCN(C)C(=S)NC(=O)c2ccc(F)cc2Cl)cc1OC,31,0,-1,45*,34,20
COC(=O)c1c(NC(=O)COc2ccc(Cl)cc2)sc2c1CC(C)(C)NC2(C)C,39,43*,12,46*,44,31
O=C(NCCSc1ccc(Br)cc1)c1ccc2nc[nH]c2c1,-11,0,3,-5,-9,/
CCNC(=S)NN=C1c2ccccc2-c2ccccc21,37,4,-2,44*,7,25
